Source: PMC4745115 (Nature communications, 2014)

Assays:
BetP [1] = molecular target: T1, BetP (Corynebacterium glutamicum, UniProt P54582, G153D); experiment: tryptophan fluorescence titration, proteoliposomes; assay type: binding
T1 sequence (P54582 1-595 G153D): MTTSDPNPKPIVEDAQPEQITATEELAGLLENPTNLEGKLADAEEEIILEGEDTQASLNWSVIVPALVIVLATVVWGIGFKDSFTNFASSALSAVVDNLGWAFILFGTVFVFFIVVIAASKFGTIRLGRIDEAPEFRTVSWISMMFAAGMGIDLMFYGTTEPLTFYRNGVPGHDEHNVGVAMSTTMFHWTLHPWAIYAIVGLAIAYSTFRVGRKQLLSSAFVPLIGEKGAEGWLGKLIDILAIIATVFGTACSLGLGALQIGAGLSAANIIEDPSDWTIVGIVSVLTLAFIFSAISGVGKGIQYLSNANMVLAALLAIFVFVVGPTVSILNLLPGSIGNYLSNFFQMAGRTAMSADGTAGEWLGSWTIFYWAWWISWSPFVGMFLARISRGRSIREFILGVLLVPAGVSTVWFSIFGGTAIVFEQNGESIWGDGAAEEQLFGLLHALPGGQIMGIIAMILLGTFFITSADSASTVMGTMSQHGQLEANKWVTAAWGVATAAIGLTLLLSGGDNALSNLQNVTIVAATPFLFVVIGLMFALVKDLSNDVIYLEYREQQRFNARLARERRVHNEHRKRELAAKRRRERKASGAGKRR
How it was run: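 Strep-tagged BetP-G153D was expressed in E. coli, affinity-purified in DDM, and reconstituted into E. coli polar-lipid liposomes (lipid/protein 10:1 w/w, 250 mM KPi pH 7.5), used at 100 μg/ml protein. Substrate was 0.1–16 mM with 100 mM NaCl at pH 7.5, or 0.8–30 mM (pH 5.5) or 0.8–100 mM (pH 7.5) without NaCl. Excitation 295 nm; emission at 340 nm, eight readings averaged. Mean and SD were fitted for the binding constant.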

BetP [2] = molecular target: BetP (Corynebacterium glutamicum, UniProt P54582); experiment: […]-betaine uptake in E. coli MKH13 expressing BetP; assay type: cell-based; conditions: 250 μM [14C]-betaine, NaCl titration, pH 7.5, 800 mOsmol/kg, 37 °C; labelled compound
Chain of BetP (Corynebacterium glutamicum, UniProt P54582) (P54582 whole entry): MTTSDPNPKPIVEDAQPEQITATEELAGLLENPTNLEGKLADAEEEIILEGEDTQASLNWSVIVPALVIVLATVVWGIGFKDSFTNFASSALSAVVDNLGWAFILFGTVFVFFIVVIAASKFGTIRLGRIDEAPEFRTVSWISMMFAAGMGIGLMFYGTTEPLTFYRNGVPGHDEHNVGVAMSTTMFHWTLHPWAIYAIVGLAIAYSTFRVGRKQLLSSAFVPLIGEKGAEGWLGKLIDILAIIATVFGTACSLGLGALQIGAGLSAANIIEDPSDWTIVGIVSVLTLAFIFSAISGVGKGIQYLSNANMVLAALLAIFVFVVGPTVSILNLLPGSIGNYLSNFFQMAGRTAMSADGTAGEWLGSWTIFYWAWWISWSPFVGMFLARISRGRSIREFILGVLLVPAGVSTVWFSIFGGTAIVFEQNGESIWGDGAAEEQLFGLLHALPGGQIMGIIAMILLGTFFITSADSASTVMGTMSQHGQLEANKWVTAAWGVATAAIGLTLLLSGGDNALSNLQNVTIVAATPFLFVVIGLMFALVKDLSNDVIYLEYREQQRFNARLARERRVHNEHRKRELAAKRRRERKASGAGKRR

| Structure (SMILES) | Kd (BetP [1]) [µM] | [14C]-betaine uptake in E. coli MKH13 expressing BetP (BetP [2]) |
| --- | --- | --- |
| C[N+](C)(C)CCO [Choline] | 1150 ± 90 |  |
| C[N+](C)(C)CC(=O)[O-] [[14C]-betaine] |  | cells expressing BetP WT or the mutant N309A |
